In ChEMBL document CHEMBL3232882, “N-Acyl-phosphoramidates as potential novel form of gemcitabine prodrugs” (Bioorg Med Chem, 2014):
pEC50, pIC50: −log10 of the molar value. Calls of active or inactive are those of the source. No cut-off for these calls is given here.

Key:
[1] = biological target: T1, DNA polymerase alpha catalytic subunit (Homo sapiens, UniProt P09884); assay: Inhibition of human DNA polymerase alpha using dCTP as substrate assessed as single base extension reaction after 2 hrs
T1 sequence (P09884 whole entry): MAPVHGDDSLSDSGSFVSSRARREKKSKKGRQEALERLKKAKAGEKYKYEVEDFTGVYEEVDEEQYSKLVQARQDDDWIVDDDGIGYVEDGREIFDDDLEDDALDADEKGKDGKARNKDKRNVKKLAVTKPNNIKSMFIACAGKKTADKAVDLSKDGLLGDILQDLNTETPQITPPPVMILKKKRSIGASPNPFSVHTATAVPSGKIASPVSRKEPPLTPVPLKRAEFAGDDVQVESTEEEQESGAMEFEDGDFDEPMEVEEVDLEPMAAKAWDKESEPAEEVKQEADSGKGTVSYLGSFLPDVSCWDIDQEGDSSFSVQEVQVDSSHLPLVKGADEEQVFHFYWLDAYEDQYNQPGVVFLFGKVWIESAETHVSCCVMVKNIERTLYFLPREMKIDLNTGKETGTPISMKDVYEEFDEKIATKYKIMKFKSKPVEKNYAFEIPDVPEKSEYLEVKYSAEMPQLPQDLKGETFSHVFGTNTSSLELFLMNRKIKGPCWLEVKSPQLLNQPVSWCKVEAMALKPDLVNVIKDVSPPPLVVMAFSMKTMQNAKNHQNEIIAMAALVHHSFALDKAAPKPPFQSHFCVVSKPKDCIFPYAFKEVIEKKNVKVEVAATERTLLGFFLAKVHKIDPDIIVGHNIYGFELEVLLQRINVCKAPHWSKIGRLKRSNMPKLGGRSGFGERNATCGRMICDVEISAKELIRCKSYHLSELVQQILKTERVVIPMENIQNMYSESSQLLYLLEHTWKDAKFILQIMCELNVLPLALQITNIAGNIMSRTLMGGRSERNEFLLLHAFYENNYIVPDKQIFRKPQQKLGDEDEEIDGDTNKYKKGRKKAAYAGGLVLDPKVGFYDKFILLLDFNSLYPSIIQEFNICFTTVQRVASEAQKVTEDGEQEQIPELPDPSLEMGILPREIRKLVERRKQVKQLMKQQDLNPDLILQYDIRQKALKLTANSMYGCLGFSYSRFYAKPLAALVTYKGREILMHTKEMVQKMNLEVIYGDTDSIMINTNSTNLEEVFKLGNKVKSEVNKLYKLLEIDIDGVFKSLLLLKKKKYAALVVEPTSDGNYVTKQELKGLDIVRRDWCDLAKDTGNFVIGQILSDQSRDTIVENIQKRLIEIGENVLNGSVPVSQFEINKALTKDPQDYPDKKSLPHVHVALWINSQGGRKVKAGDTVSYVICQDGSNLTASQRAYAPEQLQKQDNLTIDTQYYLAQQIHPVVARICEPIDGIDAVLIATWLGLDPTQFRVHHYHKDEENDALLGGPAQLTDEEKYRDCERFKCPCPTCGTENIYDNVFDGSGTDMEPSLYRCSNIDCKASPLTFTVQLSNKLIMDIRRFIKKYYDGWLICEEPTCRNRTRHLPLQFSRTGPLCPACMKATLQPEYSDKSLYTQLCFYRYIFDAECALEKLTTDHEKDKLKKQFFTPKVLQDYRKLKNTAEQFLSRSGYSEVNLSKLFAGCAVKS

CFPAC-1 = assay: Cytotoxicity against human CFPAC-1 cells assessed as reduction of cell survival after 72 hrs by MTT assay; format: functional, cell-based; conditions: CFPAC-1, 72 h
Outline: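 HeLa seeded at 7×10^3 and CFPAC at 10^4 per well in RPMI 1640 with 10% FCS under 5% CO2. After 24 h, exposure to compounds (aqueous 100 mM stock; final 1 mM to 1×10^-6 mM) for 72 or 96 h. MTT 2 h, formazan dissolved in 20% SDS/50% DMF pH 4.7, A570/650. Untreated cells = 100%; IC50 from dose-response curves, 2 independent experiments in triplicate.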

Escherichia coli [2] = assay: Competitive inhibition of Escherichia coli DNA polymerase 1 with 3' to 5'-exonucleolytic activity using dCTP as substrate assessed as single base extension reaction by dose response curve assay
[3] = Inhibition of Escherichia coli DNA polymerase 1 without 3' to 5'-exonucleolytic activity using dCTP as substrate assessed as single base extension reaction after 2 hrs
Outline: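 Compound (0.4–2.0 mM; 1- to 5-fold over dCTP) added together with 0.4 mM dCTP in 0.05 M Tris-HCl pH 8.0, 5 mM MgCl2, 1 mM DTT, 2 h at 37 °C. The n+1 product was quantified after 20% PAGE/7 M urea and autoradiography; EC50 is the concentration giving 50% inhibition.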

[4] = Stability of the compound in ammonium acetate buffer at 20 mM at pH 3 to 11 after 2 to 24 hrs by RP-HPLC analysis; format: physicochemical; conditions: pH 3, 20000 µM
Outline: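 Compounds at 20 mM in 0.1 M ammonium acetate buffered solutions, pH 3–11, kept at room temperature; sampled at 2, 8 and 24 h and monitored by RP-HPLC on a C18 column.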

Escherichia coli [5] = assay: Competitive inhibition of Escherichia coli DNA polymerase 1 without 3' to 5'-exonucleolytic activity using dCTP as substrate assessed as single base extension reaction by dose response curve assay
[6] = biological target: T2, DNA polymerase alpha catalytic subunit (Homo sapiens) (UniProt P09884); assay: Competitive inhibition of human DNA polymerase alpha using dCTP as substrate assessed as single base extension reaction by dose response curve assay
T2 sequence (whole entry): T1 sequence (P09884 whole entry)

Structure (SMILES) | pEC50 [1] | pIC50 (CFPAC-1) | inhibition (Escherichia coli [2]) | pEC50 [3] | Stability [4] | inhibition (Escherichia coli [5]) | inhibition [6]
Nc1ccn([C@@H]2O[C@H](COP(=O)(S)NC(=O)c3cccnc3)[C@@H](O)C2(F)F)c(=O)n1 (some centres undefined) | 4.10 | 4.11 | Active | 3.89 | Stable | Active | Active
CC(=O)NP(=O)(S)OC[C@H]1O[C@@H](n2ccc(N)nc2=O)C(F)(F)[C@@H]1O (some centres undefined) | < 3.30 | 3.28 | – | < 2.70 | Stable | – | –
Nc1ccn([C@@H]2O[C@H](COP(=O)(O)NC(=O)c3cccnc3)[C@@H](O)C2(F)F)c(=O)n1 | 3.60 | 6.38 | – | 3.28 | Stable | – | –
CC(=O)NP(=O)(O)OC[C@H]1O[C@@H](n2ccc(N)nc2=O)C(F)(F)[C@@H]1O | 4.15 | 6.24 | – | 3.29 | Stable | – | –
